Reference: ChEMBL document CHEMBL1155278, “3,4-Diaryl-isoxazoles and -imidazoles as potent dual inhibitors of p38alpha mitogen activated protein kinase and casein kinase 1delta” (J Med Chem, 2009)

Key:
[1] = molecular target: Ephrin type-A receptor 2 (Homo sapiens) (UniProt P29317); assay: Inhibition of EPHA2 assessed as residual activity at 0.1 uM by Cherenkov counting relative to control in presence of 50 uM ATP
Outline: (§1)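 Single-concentration screen at 0.1 µM across a panel of 76 protein kinases. Each kinase was run at an ATP concentration approximating its ATP Km. Results are % mean residual activity versus control assays without compound (n = 3 ± SD).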

[2] = Inhibition of VEGFR assessed as residual activity at 0.1 uM by Cherenkov counting relative to control in presence of 20 uM ATP
Outline: (§2)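 Single-concentration screen at 0.1 μM in a 76-kinase panel. ATP for each kinase was set near its Km for ATP. Residual activity is given as a percentage of control assays without compound, mean of n = 3 ± SD.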

[3] = molecular target: Mitogen-activated protein kinase 14 (Homo sapiens, UniProt Q16539); assay: Inhibition of p38alpha by Cherenkov counting
[4] = Inhibition of PKA assessed as residual activity at 0.1 uM by Cherenkov counting relative to control in presence of 20 uM ATP
Outline: (§3)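 Single-concentration selectivity screen at 0.1 μM against a panel of 76 protein kinases. Each kinase was run at an ATP level approximating its Km for ATP. Output is mean residual activity as % of the control assay without compound, n = 3 ± SD.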

[5] = molecular target: Mitogen-activated protein kinase 11 (Homo sapiens) (UniProt Q15759); assay: Inhibition of p38beta at 0.1 uM by Cherenkov counting; outline: as §2
[6] = molecular target: Serine/threonine-protein kinase PAK 6 (Homo sapiens) (UniProt Q9NQU5); assay: Inhibition of PAK6 assessed as residual activity at 0.1 uM by Cherenkov counting relative to control in presence of 20 uM ATP; outline: as §3
[7] = molecular target: Calcium/calmodulin-dependent protein kinase type 1 (Homo sapiens) (UniProt Q14012); assay: Inhibition of CAMK1 assessed as residual activity at 0.1 uM by Cherenkov counting relative to control in presence of 50 uM ATP; outline: as §1
[8] = molecular target: Fibroblast growth factor receptor 1 (Homo sapiens) (UniProt P11362); assay: Inhibition of FGFR1 assessed as residual activity at 0.1 uM by Cherenkov counting relative to control in presence of 20 uM ATP; outline: as §1
[9] = molecular target: Serine/threonine-protein kinase PAK 4 (Homo sapiens) (UniProt O96013); assay: Inhibition of PAK4 assessed as residual activity at 0.1 uM by Cherenkov counting relative to control in presence of 5 uM ATP; outline: as §3
[10] = molecular target: Aurora kinase C (Homo sapiens) (UniProt Q9UQB9); assay: Inhibition of Aurora C assessed as residual activity at 10 uM by Cherenkov counting relative to control
Outline: (§4)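 Single-point profiling at 10 µM in a panel of 78 protein kinases. Kinase activity is expressed as a percentage relative to control assays without compound.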

[11] = molecular target: Myosin light chain kinase, smooth muscle (Homo sapiens) (UniProt Q15746); assay: Inhibition of smooth muscle MLCK assessed as residual activity at 10 uM by Cherenkov counting relative to control in presence of 50 uM ATP
Outline: (§5)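 Single-concentration profiling at 10 μM in a 78-kinase panel. Kinase activity is expressed as a percentage of control assays run without compound.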

[12] = molecular target: T1, Dual specificity tyrosine-phosphorylation-regulated kinase 3 (Homo sapiens) (UniProt O43781); assay: Inhibition of DYRK3 assessed as residual activity at 10 uM by Cherenkov counting relative to control in presence of 5 uM ATP; outline: as §4
T1 sequence (whole entry): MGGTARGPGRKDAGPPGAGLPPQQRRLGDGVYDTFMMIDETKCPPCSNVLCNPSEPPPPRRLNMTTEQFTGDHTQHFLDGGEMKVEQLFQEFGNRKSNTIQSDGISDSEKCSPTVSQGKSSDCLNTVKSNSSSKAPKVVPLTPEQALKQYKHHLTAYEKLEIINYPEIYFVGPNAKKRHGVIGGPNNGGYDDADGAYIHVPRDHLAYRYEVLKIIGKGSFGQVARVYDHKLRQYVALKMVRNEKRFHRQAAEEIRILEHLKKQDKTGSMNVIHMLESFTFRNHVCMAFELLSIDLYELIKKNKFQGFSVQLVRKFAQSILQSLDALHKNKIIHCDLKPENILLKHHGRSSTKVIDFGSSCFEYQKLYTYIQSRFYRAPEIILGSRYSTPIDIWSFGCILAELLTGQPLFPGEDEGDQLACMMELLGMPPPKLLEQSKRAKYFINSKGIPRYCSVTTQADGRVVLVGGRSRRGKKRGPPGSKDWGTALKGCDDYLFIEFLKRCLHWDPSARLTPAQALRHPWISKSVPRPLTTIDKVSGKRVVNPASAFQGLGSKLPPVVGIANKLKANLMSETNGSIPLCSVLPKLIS

[13] = molecular target: Tyrosine-protein kinase CSK (Homo sapiens) (UniProt P41240); assay: Inhibition of CSK assessed as residual activity at 10 uM by Cherenkov counting relative to control in presence of 20 uM ATP; outline: as §4
[14] = molecular target: T2, Serine/threonine-protein kinase Chk1 (Homo sapiens) (UniProt O14757); assay: Inhibition of CHK1 assessed as residual activity at 10 uM by Cherenkov counting relative to control in presence of 20 uM ATP; outline: as §4
T2 sequence (whole entry): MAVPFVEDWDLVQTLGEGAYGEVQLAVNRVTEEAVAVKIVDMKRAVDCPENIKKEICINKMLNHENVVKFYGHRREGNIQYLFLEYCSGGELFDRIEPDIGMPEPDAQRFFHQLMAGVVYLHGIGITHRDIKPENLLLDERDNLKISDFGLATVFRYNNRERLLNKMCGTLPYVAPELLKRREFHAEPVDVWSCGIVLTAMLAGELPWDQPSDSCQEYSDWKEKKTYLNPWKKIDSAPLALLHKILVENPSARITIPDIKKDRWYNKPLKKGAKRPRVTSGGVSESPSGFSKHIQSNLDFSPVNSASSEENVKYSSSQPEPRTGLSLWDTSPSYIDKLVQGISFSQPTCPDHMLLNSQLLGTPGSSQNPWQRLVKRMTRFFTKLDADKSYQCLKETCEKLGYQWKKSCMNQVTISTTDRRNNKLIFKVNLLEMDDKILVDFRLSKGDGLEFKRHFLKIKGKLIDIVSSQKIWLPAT

[15] = molecular target: Serine/threonine-protein kinase Nek6 (Homo sapiens) (UniProt Q9HC98); assay: Inhibition of NEK6 assessed as residual activity at 10 uM by Cherenkov counting relative to control in presence of 50 uM ATP
[16] = Inhibition of AMPK assessed as residual activity at 10 uM by Cherenkov counting relative to control in presence of 50 uM ATP; outline: as §4
[17] = molecular target: Proto-oncogene tyrosine-protein kinase Src (Homo sapiens) (UniProt P12931); assay: Inhibition of Src assessed as residual activity at 10 uM by Cherenkov counting relative to control in presence of 50 uM ATP; outline: as §5
[18] = molecular target: Calcium/calmodulin-dependent protein kinase kinase 2 (Homo sapiens) (UniProt Q96RR4); assay: Inhibition of CAMKKbeta assessed as residual activity at 10 uM by Cherenkov counting relative to control; outline: as §4
Chain of Calcium/calmodulin-dependent protein kinase kinase 2 (Homo sapiens) (Q96RR4 2-588 limits assumed): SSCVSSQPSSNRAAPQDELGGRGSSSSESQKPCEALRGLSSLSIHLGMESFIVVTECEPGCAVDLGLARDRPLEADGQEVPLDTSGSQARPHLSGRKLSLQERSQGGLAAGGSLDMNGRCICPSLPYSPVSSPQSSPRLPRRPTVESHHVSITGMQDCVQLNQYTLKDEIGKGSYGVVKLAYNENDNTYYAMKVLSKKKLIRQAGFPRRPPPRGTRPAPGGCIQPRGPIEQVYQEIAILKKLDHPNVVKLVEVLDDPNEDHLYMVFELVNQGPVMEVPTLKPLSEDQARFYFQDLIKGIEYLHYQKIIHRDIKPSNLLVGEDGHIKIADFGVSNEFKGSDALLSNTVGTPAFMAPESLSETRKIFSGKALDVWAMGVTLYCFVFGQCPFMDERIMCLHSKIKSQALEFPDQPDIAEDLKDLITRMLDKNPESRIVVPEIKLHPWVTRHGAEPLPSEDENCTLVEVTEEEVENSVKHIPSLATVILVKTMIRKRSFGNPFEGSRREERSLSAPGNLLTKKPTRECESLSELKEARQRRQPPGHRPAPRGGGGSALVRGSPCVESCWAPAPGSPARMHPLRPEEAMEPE

Chain of Mitogen-activated protein kinase 14 (Q16539 whole entry): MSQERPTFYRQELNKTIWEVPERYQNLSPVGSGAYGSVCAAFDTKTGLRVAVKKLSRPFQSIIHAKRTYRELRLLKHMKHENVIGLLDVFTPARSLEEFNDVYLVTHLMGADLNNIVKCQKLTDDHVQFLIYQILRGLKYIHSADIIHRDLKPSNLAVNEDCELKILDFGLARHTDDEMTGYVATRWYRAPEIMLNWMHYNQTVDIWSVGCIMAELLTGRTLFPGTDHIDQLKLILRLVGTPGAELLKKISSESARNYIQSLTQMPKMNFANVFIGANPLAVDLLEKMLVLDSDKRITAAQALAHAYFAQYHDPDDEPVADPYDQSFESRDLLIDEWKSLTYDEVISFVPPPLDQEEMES
Chain of Mitogen-activated protein kinase 11 (Homo sapiens) (Q15759 whole entry): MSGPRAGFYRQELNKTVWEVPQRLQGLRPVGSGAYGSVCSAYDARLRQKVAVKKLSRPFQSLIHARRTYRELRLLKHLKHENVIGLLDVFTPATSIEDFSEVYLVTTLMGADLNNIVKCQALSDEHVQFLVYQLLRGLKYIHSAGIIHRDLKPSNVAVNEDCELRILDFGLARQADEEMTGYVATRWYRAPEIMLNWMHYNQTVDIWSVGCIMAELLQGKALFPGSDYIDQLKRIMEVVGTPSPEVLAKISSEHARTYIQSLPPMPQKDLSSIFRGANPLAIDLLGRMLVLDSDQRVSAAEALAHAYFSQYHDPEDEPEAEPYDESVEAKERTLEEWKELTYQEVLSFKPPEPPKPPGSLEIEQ
Chain of Ephrin type-A receptor 2 (Homo sapiens) (P29317 whole entry): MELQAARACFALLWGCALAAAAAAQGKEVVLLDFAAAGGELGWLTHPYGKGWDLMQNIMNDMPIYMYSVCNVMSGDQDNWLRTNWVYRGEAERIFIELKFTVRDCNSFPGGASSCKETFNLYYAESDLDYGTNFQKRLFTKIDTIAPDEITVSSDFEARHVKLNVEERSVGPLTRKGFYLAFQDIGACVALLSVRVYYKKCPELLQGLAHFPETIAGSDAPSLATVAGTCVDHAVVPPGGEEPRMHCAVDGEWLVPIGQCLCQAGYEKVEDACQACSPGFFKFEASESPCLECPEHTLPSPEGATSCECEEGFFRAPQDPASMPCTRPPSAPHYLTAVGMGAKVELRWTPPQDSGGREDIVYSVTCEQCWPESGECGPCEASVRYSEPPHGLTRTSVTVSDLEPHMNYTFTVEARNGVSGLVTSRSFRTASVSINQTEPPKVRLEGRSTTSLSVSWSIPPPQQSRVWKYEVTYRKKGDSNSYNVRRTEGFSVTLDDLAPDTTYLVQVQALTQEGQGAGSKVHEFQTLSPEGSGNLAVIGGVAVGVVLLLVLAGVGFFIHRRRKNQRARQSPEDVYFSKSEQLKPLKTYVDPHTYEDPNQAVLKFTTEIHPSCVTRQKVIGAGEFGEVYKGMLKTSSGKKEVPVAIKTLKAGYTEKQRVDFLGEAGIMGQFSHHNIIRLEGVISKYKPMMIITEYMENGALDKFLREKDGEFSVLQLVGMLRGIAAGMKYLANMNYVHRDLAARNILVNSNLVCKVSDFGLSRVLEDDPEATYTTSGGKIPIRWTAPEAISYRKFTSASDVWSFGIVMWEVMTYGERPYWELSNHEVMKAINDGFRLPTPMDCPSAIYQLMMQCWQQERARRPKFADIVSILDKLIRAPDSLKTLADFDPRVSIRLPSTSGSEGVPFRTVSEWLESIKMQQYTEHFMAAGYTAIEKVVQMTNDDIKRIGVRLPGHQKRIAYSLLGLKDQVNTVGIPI
Chain of Tyrosine-protein kinase CSK (Homo sapiens) (P41240 2-450 limits assumed): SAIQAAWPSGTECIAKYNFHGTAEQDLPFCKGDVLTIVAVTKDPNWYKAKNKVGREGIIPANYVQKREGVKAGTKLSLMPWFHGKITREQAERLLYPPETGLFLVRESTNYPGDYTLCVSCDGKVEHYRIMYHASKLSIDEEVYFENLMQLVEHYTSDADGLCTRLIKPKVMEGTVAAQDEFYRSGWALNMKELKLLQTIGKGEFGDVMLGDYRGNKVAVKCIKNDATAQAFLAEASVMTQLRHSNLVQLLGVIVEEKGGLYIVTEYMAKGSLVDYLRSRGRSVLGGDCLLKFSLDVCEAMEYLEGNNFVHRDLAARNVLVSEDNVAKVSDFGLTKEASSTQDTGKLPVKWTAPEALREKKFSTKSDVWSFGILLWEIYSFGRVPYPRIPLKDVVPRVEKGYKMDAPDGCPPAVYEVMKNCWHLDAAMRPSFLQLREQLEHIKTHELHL
Chain of Myosin light chain kinase, smooth muscle (Homo sapiens) (Q15746 whole entry): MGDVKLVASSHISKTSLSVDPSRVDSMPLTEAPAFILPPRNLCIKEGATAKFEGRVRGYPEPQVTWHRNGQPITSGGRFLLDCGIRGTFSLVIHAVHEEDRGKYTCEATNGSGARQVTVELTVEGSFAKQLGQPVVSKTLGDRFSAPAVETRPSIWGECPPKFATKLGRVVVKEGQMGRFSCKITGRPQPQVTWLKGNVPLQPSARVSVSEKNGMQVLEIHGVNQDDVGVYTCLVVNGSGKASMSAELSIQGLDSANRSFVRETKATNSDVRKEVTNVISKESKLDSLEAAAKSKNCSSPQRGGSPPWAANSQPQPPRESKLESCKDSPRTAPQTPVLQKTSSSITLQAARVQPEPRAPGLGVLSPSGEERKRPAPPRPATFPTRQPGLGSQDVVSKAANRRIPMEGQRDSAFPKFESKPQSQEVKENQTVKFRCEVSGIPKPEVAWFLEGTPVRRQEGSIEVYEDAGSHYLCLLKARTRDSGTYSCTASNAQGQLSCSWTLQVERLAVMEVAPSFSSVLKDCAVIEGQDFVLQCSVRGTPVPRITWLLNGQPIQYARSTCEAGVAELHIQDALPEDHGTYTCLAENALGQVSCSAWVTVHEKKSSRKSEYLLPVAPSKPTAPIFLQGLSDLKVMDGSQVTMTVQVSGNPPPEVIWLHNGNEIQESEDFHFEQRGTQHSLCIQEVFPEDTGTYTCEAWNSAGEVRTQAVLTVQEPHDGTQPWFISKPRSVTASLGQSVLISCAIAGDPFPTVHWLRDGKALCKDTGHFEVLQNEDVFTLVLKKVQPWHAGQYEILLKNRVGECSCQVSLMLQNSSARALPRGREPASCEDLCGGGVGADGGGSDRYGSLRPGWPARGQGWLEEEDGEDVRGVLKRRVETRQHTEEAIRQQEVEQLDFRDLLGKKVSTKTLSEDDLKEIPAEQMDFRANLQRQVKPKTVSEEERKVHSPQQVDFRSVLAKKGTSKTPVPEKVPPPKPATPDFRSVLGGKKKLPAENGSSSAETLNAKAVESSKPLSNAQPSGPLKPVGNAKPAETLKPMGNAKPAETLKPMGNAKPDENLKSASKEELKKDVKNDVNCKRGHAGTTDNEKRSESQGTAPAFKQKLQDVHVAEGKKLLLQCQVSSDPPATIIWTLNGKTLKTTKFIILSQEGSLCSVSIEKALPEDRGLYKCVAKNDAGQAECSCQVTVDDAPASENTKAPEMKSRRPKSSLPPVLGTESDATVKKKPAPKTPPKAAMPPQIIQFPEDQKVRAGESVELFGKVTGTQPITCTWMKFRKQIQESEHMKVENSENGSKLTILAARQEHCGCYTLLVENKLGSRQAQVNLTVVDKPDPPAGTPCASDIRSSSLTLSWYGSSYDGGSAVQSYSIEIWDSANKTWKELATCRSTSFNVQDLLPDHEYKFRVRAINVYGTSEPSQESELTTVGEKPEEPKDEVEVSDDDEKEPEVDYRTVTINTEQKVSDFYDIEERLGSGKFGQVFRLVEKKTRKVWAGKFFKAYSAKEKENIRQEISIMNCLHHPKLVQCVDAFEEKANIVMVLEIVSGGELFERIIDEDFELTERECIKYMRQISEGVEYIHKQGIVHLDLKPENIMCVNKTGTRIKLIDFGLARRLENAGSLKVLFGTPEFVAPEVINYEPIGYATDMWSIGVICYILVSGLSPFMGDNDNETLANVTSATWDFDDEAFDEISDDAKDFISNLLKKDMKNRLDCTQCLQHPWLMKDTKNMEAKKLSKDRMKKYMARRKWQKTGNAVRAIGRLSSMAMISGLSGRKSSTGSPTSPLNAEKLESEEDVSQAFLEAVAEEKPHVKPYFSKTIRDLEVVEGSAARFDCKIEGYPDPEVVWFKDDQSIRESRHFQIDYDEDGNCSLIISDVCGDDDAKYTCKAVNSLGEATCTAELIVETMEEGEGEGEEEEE
Chain of Calcium/calmodulin-dependent protein kinase type 1 (Homo sapiens) (Q14012 whole entry, looked up): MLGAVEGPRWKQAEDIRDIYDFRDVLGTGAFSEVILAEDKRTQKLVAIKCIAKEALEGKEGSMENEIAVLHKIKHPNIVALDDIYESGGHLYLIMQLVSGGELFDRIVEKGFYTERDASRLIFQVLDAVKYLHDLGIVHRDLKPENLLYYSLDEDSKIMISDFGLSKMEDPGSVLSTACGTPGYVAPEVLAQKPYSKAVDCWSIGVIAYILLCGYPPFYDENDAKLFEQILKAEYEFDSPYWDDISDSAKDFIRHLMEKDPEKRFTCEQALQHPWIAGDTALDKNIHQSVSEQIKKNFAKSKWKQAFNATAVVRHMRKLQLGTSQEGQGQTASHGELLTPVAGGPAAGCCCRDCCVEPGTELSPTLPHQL

| Compound | Activity [1] [%] | Activity [2] [%] | IC50 [3] [nM] | Activity [4] [%] | inhibition [5] [%] | Activity [6] [%] | Activity [7] [%] | Activity [8] [%] | Activity [9] [%] | Activity [10] [%] | Activity [11] [%] | Activity [12] [%] | Activity [13] [%] | Activity [14] [%] | Activity [15] [%] | Activity [16] [%] | Activity [17] [%] | Activity [18] [%] |
| --- | --- | --- | --- | --- | --- | --- | --- | --- | --- | --- | --- | --- | --- | --- | --- | --- | --- | --- |
| COc1ccc(/C=C/C(=O)Nc2cc(-c3[nH]c(SC)nc3-c3ccc(F)cc3)ccn2)c(OC)c1 | 97 | 33 | 19 | 84 | 83 | 76 | 92 | 50 | 81 |  |  |  |  |  |  |  |  |  |
| COc1ccc(/C=C/C(=O)Nc2cc(-c3[nH]c([S+](C)[O-])nc3-c3ccc(F)cc3)ccn2)c(OC)c1 (stereo unspecified) | 95 | 46 | 41 | 92 | 54 | 84 | 98 | 50 | 98 |  |  |  |  |  |  |  |  |  |
| CC(C)c1noc(-c2ccc(F)cc2)c1-c1ccncc1 |  |  |  |  |  |  |  |  |  | 35 | 110 | 101 | 95 | 102 | 108 | 73 | 90 | 97 |
| CC(C)c1onc(-c2ccc(F)cc2)c1-c1ccncc1 |  |  |  |  |  |  |  |  |  | 110 | 99 | 97 | 87 | 91 | 112 | 88 | 72 | 99 |
